In brackets after ≈: the same amount, converted by molar mass. Some results are limits rather than exact numbers.

What is called MIC is the lowest concentration found to suppress growth. Low readings indicate inhibition by little substance, high ones a need for much substance.

This assay relates to Mycobacterium tuberculosis. As to the kind of experiment: Antimycobacterial activity against Mycobacterium bovis BCG after 7 days by broth microdilution method. The format is functional. Conditions: variant bovis BCG, 168 h. Summed up: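 Strains were pre-grown in Middlebrook 7H11 with OADC. The microdilution assay ran in sealed 96-well plates at 37 °C and was read after 72 h for M. smegmatis mc²155 and after 7 days for M. bovis BCG.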
For orientation: In broth dilution the organism is exposed to a series of concentrations in liquid medium.
For the compound `CC[C@@H](CO)NCCN[C@@H](CC)CO` [ETHAMBUTOL], 2 µg/mL (≈ 9.79 µM) was the least that counted as inhibitory (MIC).

`CCCCn1cc(C(=O)OCC)c(=O)c2ccc3c(nnn3Cc3ccccc3)c21` returned an MIC of 64 µg/mL (≈ 158 µM).

On to `CCOC(=O)c1cn(C)c2c(ccc3c2nnn3Cc2ccccc2)c1=O`, for which the lowest concentration to inhibit growth (MIC) was 64 µg/mL (≈ 177 µM).

Regarding `C=C(C)Cn1cc(C(=O)OCC)c(=O)c2ccc3c(nnn3C)c21`, the minimum inhibitory concentration (MIC) was greater than 128 µg/mL.

As for `C=C(C)Cn1cc(C(=O)O)c(=O)c2ccc3c(nnn3C)c21`, the minimum inhibitory concentration (MIC) stood at 32 µg/mL (≈ 107 µM).

Compound `O=C(O)c1cn(C2CC2)c2cc(N3CCNCC3)c(F)cc2c1=O` [CIPROFLOXACIN] displayed a minimal inhibitory concentration (MIC) of 0.25 µg/mL (≈ 0.754 µM).

Consider `C=CCn1cc(C(=O)OCC)c(=O)c2ccc3c(nnn3Cc3ccccc3)c21`, for which the minimum inhibitory concentration (MIC) worked out at 64 µg/mL (≈ 165 µM).

Take `CCOC(=O)c1cn(C(C)(C)C)c2c(ccc3c2nnn3C)c1=O`: 8 µg/mL (≈ 24.4 µM) was the least that counted as inhibitory (MIC).

With `Cn1cc(C(=O)O)c(=O)c2ccc3c(nnn3Cc3ccccc3)c21`, it took 4 µg/mL (≈ 12 µM) to inhibit growth (MIC). Compared with the last compound, the MIC is about 2-fold lower.

Compound `Cn1cc(C(=O)O)c(=O)c2ccc3c(nnn3C)c21` registered a minimum inhibitory concentration (MIC) of 4 µg/mL (≈ 15.5 µM).

`Cn1nnc2c3c(ccc21)c(=O)c(C(=O)O)cn3CC1CCC1` displayed a minimal inhibitory concentration (MIC) of 16 µg/mL (≈ 51.2 µM).

Compound `CCOC(=O)c1cn(CC)c2c(ccc3c2nnn3Cc2ccccc2)c1=O` registered an MIC greater than 128 µg/mL.

`Cn1nnc2c3c(ccc21)c(=O)c(C(=O)O)cn3CC1CC1` had a minimal inhibitory concentration (MIC) of 16 µg/mL (≈ 53.6 µM).

`CCOC(=O)c1cn(CC2CCC2)c2c(ccc3c2nnn3C)c1=O` had an MIC of 64 µg/mL (≈ 188 µM).

Compound `Cn1nnc2c3c(ccc21)c(=O)c(C(=O)O)cn3C(C)(C)C` came in with an MIC of 16 µg/mL (≈ 53.3 µM). This MIC lies about 4-fold lower than the previous one.

For the compound `C=CCn1cc(C(=O)O)c(=O)c2ccc3c(nnn3Cc3ccccc3)c21`, the minimum inhibitory concentration (MIC) came out at 8 µg/mL (≈ 22.2 µM).

The compound `CCn1cc(C(=O)O)c(=O)c2ccc3c(nnn3Cc3ccccc3)c21` registered an MIC of 16 µg/mL (≈ 45.9 µM).

`CCOC(=O)c1cn(CC2CC2)c2c(ccc3c2nnn3C)c1=O`: the minimal inhibitory concentration (MIC) worked out at 64 µg/mL (≈ 196 µM).

`CCCCn1cc(C(=O)O)c(=O)c2ccc3c(nnn3Cc3ccccc3)c21` registered an MIC of 64 µg/mL (≈ 170 µM).

The record behind these values is ChEMBL document CHEMBL1649406, “Synthesis and anti-mycobacterial activities of triazoloquinolones” (Eur J Med Chem, 2011).
